In ChEMBL document CHEMBL4411275, “Design, synthesis and biological evaluation of quinoline-indole derivatives as anti-tubulin agents targeting the colchicine binding site” (Eur J Med Chem, 2019):
Blank lines part the entries; values can stand above or below the molecule they belong to.

Experiments:
HepG2 = assay: Antiproliferative activity against human HepG2 cells after 72 hrs by MTT assay; format: functional, cell-based; details: HepG2, 72 h
In short: (§1)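 Cells preincubated 24 h at 37 °C, 5% CO₂. Compounds added at several concentrations in medium with 0.1% DMSO for 72 h. MTT (5 mg/mL in PBS) then added for 4 h, and optical density read at 490 nm. IC50 taken from dose-response curves; mean ± SD of at least three independent experiments.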

K562 = assay: Antiproliferative activity against human K562 cells after 72 hrs by MTT assay; format: functional, cell-based; details: K562, 72 h; in short: as §1
HCT-8 = assay: Antiproliferative activity against human HCT8 cells after 72 hrs by MTT assay; format: functional, cell-based; details: HCT-8, 72 h; in short: as §1
L02 = assay: Antiproliferative activity against human LO2 cells after 72 hrs by MTT assay; format: cell-based; details: L02, 72 h; in short: as §1
KB = assay: Antiproliferative activity against human KB cells after 72 hrs by MTT assay; format: functional, cell-based; in short: as §1
MDA-MB-231 = assay: Antiproliferative activity against human MDA-MB-231 cells after 72 hrs by MTT assay; format: functional, cell-based; details: MDA-MB-231, 72 h; in short: as §1
H22 (Mus musculus) [1] = assay: Antiproliferative activity against mouse H22 cells after 72 hrs by MTT assay; details: H22, 72 h
Bel-7402 = assay: Antiproliferative activity against human Bel7402 cells after 72 hrs by MTT assay; format: functional, cell-based; details: Bel-7402, 72 h; in short: as §1
[2] = Drug resistance index, ratio of IC50 for ADR-resistant human Bel7402/ADR cells to IC50 for human Bel7402 cells; format: functional
In short: (§2)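 Resistant and parental sensitive lines exposed to a range of compound concentrations in medium with 0.1% DMSO for 72 h at 37 °C, 5% CO2, after 24 h pre-culture. MTT added for 4 h, absorbance read at 490 nm. IC50 from dose-response curves, at least three independent experiments. DRI = IC50 resistant / IC50 parental.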

[3] = Antiproliferative activity against human ADR-resistant Bel7402/ADR cells after 72 hrs by MTT assay; format: functional; details: Bel-7402, 72 h; in short: as §1
Tubulin (Sus scrofa) [4] = target: T1, Tubulin (Sus scrofa) (UniProt P02554+P02550); assay: Inhibition of [3H]-colchicine binding to biotinylated porcine tubulin at 5 uM after 2 hrs by SPA relative to control; format: protein assay
In short: (§3)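 Scintillation proximity assay: 0.08 μM [3H]colchicine incubated with biotinylated porcine tubulin (0.5 μg) and test compound for 2 h at 37 °C in 80 mM PIPES pH 6.8, 1 mM EGTA, 10% glycerol, 1 mM MgCl2, 1 mM GTP. Streptavidin SPA beads then added, and bound radioactivity counted by scintillation counter.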

Tubulin = Tubulin (Sus scrofa, UniProt P02554+P02550); assay: Inhibition of porcine brain tubulin polymerization preincubated for 30 mins and measured every 2 mins for 60 mins by spectrophotometric analysis
Tubulin (Sus scrofa) [5] = target: T1, Tubulin (Sus scrofa); assay: Inhibition of [3H]-colchicine binding to biotinylated porcine tubulin at 1 uM after 2 hrs by SPA relative to control; format: protein assay; in short: as §3
A549 = assay: Antiproliferative activity against human A549 cells after 72 hrs by MTT assay; format: functional, cell-based; details: A549, 72 h; in short: as §1
[6] = Drug resistance index, ratio of IC50 for taxol-resistant human HCT8/T cells to IC50 for human HCT8 cells; format: functional; in short: as §2
[7] = Antiproliferative activity against human taxol-resistant HCT8/T cells after 72 hrs by MTT assay; format: functional; details: HCT-8, 72 h; in short: as §1
[8] = Toxicity in ICR mouse xenografted with […] cells assessed as body weight loss at 6 mg/kg, iv administered every 2 days for 21 days; format: organism-based; details: in vivo
In short: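 Five-week-old male ICR mice inoculated subcutaneously in the right flank with 1×10^6 H22 cells. Randomised after one day into groups of eight. Dosed intravenously every 2 days for three weeks. Tumour volume and body weight recorded every 2 days. Tumours then excised and weighed; inhibition (%) = (1 − mean treated tumour weight / mean control tumour weight) × 100.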

H22 (Mus musculus) [9] = assay: Antitumor activity against mouse H22 cells xenografted in ICR mouse assessed as reduction in tumor weight at 6 mg/kg, iv administered every 2 days for 21 days relative to control; set-up: scale not given: the % may be the effect or the level left
[10] = Drug resistance index, ratio of IC50 for taxol-resistant human A549/TR cells to IC50 for human A549 cells; format: functional; in short: as §2
A549/TR = assay: Antiproliferative activity against human taxol-resistant A549/TR cells after 72 hrs by MTT assay; format: functional, cell-based; in short: as §1
H22 (Mus musculus) [11] = assay: Antitumor activity against mouse H22 cells xenografted in ICR mouse assessed as reduction in tumor weight at 20 mg/kg/day, iv for 21 days relative to control; set-up: scale not given: the % may be the effect or the level left
K562/VCR = assay: Antiproliferative activity against human VCR-resistant K562/VCR cells after 72 hrs by MTT assay; format: functional, cell-based; in short: as §1
[12] = Drug resistance index, ratio of IC50 for VCR-resistant human K562/VCR cells to IC50 for human K562 cells; format: functional

T1 sequence (P02550 whole entry, looked up): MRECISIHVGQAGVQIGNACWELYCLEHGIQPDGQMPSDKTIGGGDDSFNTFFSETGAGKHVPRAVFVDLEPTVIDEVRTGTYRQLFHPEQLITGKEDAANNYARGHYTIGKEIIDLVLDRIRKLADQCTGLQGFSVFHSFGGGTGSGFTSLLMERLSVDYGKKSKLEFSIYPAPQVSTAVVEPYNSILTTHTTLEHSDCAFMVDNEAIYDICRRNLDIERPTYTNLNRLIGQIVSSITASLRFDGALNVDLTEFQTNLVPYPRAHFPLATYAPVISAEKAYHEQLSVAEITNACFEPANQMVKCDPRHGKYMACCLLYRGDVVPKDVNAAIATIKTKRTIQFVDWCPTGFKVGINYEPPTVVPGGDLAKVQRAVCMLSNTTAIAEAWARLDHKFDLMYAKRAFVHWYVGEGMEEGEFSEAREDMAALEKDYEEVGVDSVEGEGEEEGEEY
T1 sequence (P02554 whole entry, looked up): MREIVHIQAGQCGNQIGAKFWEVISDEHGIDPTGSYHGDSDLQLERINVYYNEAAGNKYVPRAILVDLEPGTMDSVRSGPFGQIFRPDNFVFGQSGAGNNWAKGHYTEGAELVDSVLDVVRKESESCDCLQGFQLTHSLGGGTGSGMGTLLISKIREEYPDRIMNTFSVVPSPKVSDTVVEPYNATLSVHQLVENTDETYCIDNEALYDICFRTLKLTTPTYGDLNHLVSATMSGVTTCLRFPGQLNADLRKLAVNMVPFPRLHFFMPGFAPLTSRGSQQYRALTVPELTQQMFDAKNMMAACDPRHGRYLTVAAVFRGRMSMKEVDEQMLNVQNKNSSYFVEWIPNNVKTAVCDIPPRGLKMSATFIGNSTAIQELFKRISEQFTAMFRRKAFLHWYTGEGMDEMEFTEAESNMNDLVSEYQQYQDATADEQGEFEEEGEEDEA

SMILES: C=C(c1ccc2c(ccn2C(C)=O)c1)c1cc(C)nc2ccccc12
- IC50 (K562): 179 nM

SMILES: C=C(c1cc(C)nc2ccccc12)c1cccc2[nH]ccc12
- IC50 (K562): > 1000 nM

SMILES: C=C(c1ccc2c(ccn2C)c1)c1cc(CO)nc2ccccc12
- IC50 (K562): 123 nM

SMILES: C=C(c1cc(C)nc2ccccc12)c1c[nH]c2cc(OC)ccc12
- IC50 (K562): > 1000 nM

SMILES: C=C(c1ccc2c(ccn2CF)c1)c1cc(C)nc2ccccc12
- IC50 (K562): 153 nM

SMILES: C=C(c1ccc2[nH]ccc2c1)c1cc(C)nc2ccccc12
- IC50 (HepG2): 377 nM
- IC50 (K562): 121 nM
- IC50 (HCT-8): 403 nM
- IC50 (L02): 881 nM
- IC50 (KB): 372 nM
- IC50 (MDA-MB-231): 204 nM
- IC50 (H22 (Mus musculus) [1]): 184 nM

SMILES: C=C(c1ccc2c(ccn2C)c1)c1cc(C)nc2ccccc12
- inhibition (Tubulin (Sus scrofa) [4]): 89.4%
- IC50 (Tubulin): 2540 nM
- inhibition (Tubulin (Sus scrofa) [5]): 78.4%

SMILES: COc1ccc(/C=C\c2cc(OC)c(OC)c(OC)c2)cc1OP(=O)([O-])[O-].[Na+].[Na+] [FOSBRETABULIN DISODIUM]
- Activity (H22 (Mus musculus) [11]): 62.7%

SMILES: C=C(c1ccc2c(ccn2C)c1)c1ccnc2ccccc12
- IC50 (K562): 90 nM

SMILES: COc1ccc(/C=C\c2cc(OC)c(OC)c(OC)c2)cc1O [COMBRETASTATIN A4]
- IC50 (Bel-7402): 11 nM
- IC50 (A549): 9 nM
- IC50 (HepG2): 9 nM
- IC50 (K562/VCR): 57 nM
- IC50 (K562): 7 nM
- Activity (H22 (Mus musculus) [11]): 51%
- IC50 [7]: 87 nM
- IC50 (HCT-8): 11 nM
- IC50 (L02): 46 nM
- IC50 [3]: 58 nM
- IC50 (MDA-MB-231): 11 nM
- IC50 (H22 (Mus musculus) [1]): 10 nM
- IC50 (A549/TR): 175 nM

SMILES: C=C(c1cc(C)nc2ccccc12)c1cn(C)c2cc(OC)ccc12
- IC50 (K562): 106 nM

SMILES: C=C(c1ccc2c(ccn2C(=O)OC(C)(C)C)c1)c1cc(C)nc2ccccc12
- IC50 (K562): > 1000 nM

SMILES: C=C(c1cc(C)nc2ccccc12)c1cccc2c1ccn2C
- IC50 (K562): > 1000 nM

Now from value to molecule, other results behind:

- IC50 (HepG2): 101 nM
- IC50 (K562): 37 nM
- IC50 (HCT-8): 96 nM
- IC50 (KB): 109 nM
- IC50 (MDA-MB-231): 103 nM
SMILES: Cc1cc(C(C)c2ccc3c(ccn3C)c2)c2ccccc2n1 (centres undefined)
- IC50 (L02): 214 nM
- IC50 (H22 (Mus musculus) [1]): 120 nM

- IC50 (HepG2): 53 nM
- IC50 (K562): 46 nM
- IC50 (HCT-8): 103 nM
- IC50 (KB): 84 nM
- IC50 (MDA-MB-231): 112 nM
SMILES: C=C(c1ccc2c(ccn2C)c1)c1cc(OC)nc2ccccc12
- IC50 (L02): 197 nM
- IC50 (H22 (Mus musculus) [1]): 105 nM

- IC50 (K562): > 1000 nM
SMILES: COc1ccc2c(ccn2-c2cc(C)nc3ccccc23)c1

- IC50 (K562): 289 nM
SMILES: COc1ccc2c(ccn2C(=O)c2cc(C)nc3ccccc23)c1N

- IC50 (Bel-7402): 274 nM
SMILES: COc1cccc2c1C(=O)c1c(O)c3c(c(O)c1C2=O)C[C@@](O)(C(=O)CO)C[C@@H]3O[C@H]1C[C@H](N)[C@H](O)[C@H](C)O1.Cl [DOXORUBICIN HYDROCHLORIDE]
- Ratio IC50 [2]: 6.3
- IC50 [3]: 1730 nM

- IC50 (K562): 446 nM
SMILES: C=C(c1ccc2c(ccn2C)c1)c1cc(C(F)(F)F)nc2ccccc12

- IC50 (K562): > 1000 nM
SMILES: COc1ccc2c(ccn2C(=O)c2cc(C)nc3ccccc23)c1

- IC50 (K562): 94 nM
SMILES: C=C(c1ccc2c(ccn2C)c1)c1cc(C=O)nc2ccccc12

- IC50 (K562): 31 nM
SMILES: C=C(c1ccc2c(ccn2CC)c1)c1cc(C)nc2ccccc12

- IC50 (K562): > 1000 nM
SMILES: Cc1cc(C(C)c2cccc3c2ccn3C)c2ccccc2n1 (centres undefined)

- IC50 (A549): 18 nM
- IC50 (HCT-8): 28 nM
- IC50 (A549/TR): 1830 nM
SMILES: CC(=O)O[C@H]1C(=O)[C@@]2(C)[C@H]([C@H](OC(=O)c3ccccc3)[C@]3(O)C[C@H](OC(=O)[C@H](O)[C@@H](NC(=O)c4ccccc4)c4ccccc4)C(C)=C1C3(C)C)[C@]1(OC(C)=O)CO[C@@H]1C[C@@H]2O [PACLITAXEL]
- Ratio IC50 [6]: 92.5
- IC50 [7]: 2590 nM
- Activity [8]: Toxic
- Activity (H22 (Mus musculus) [9]): 72.7%
- Ratio IC50 [10]: 101.6

- IC50 (HepG2): 20 nM
- IC50 (K562): 5 nM
- IC50 (HCT-8): 10 nM
- IC50 (KB): 8 nM
- IC50 (MDA-MB-231): 27 nM
SMILES: C=C(c1ccc2c(ccn2C)c1)c1cc(NC)nc2ccccc12
- IC50 (L02): 85 nM
- IC50 (H22 (Mus musculus) [1]): 25 nM

- IC50 (K562): 171 nM
SMILES: C=C(c1ccc2c(ccn2C)c1)c1cc(N(C)C)nc2ccccc12

- IC50 (K562): 282 nM
SMILES: C=C(c1ccc2c(ccn2C)c1)c1cc(C(N)=O)nc2ccccc12

- IC50 (K562/VCR): 5060 nM
- IC50 (K562): 21 nM
SMILES: CC[C@]1(O)C[C@H]2CN(CCc3c([nH]c4ccccc34)[C@@](C(=O)OC)(c3cc4c(cc3OC)N(C=O)[C@H]3[C@@](O)(C(=O)OC)[C@H](OC(C)=O)[C@]5(CC)C=CCN6CC[C@]43[C@@H]65)C2)C1 [VINCRISTINE]
- Ratio IC50 [12]: 241

- IC50 (K562): > 1000 nM
SMILES: COc1ccc2c(C(C)c3cc(C)nc4ccccc34)c[nH]c2c1 (centres undefined)

- IC50 (K562): 79 nM
SMILES: COc1ccc2c(ccn2-c2cc(C)nc3ccccc23)c1N
